# High-throughput results deposited in PubChem BioAssay by several laboratories.
# Compounds with a hit are over-represented: about 5.2% of the library has one in this group of screens.
# ZTA counter – counter-screen for EBNA-1 inhibitors: inhibitors of Epstein-Barr virus ZTA; inhibition, % at 11 µM; P03206; ZTA-DNA binding, fluorescence polarization; 0.15% of 320,000 active; in the data active = inhibition above about 33%
# core dimer inh – HCV core protein dimerization inhibition; TR-FRET GST/Flag-core106 dimerization, 1536-well; inhibition, % at 5 µM; 0.33% of 300,000 active; AID 1899;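 active = inhibition above the mean of all tested compounds plus 3 SD, set per screening campaign, cut at about 45% in these data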
#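 Material: GST/Flag-tagged HCV core106 proteins. Incubation: 4 h, 22.5 °C incubation. Read-out basis: inhibition (%) from 671 over 617 nm ratio. Measured by: TR-FRET, excitation 340 nm, emission 617 and 671 nm.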
# EBNA-1 inh – blocks EBNA-1 binding to DNA | inhibition, % at 14.8 µM | EBNA-1 DNA binding, fluorescence polarization | 0.34% of 300,000 active; in the data active = inhibition above about 28%
# M18AAP inhibitor – blocks P. falciparum M18 aspartyl aminopeptidase; recombinant PfM18AAP, H-Glu-NHMec fluorogenic cleavage; inhibition, % at 7.35 µM; 1.2% of 290,000 active; AID 1822;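 active = inhibition above the campaign mean inhibition over all tested compounds plus 3 SD, cut at about 28% in these data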
# ALR inh – human ALR oxidase inhibition via reduced H2O2. P55789. purified ALR, DTT oxidation, H2O2 HRP-luminol luminescence. inhibition, % (no concentration beside the values). 3.8% of 290,000 active. AID 485317;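 active = mean replicate inhibition above about 79%, with every replicate also reaching it, limit read from the data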
# HCV NS3 hel inh – inhibitors of Hepatitis C virus NS3 helicase; 0.56% of 290,000 active; NS3 helicase DNA unwinding, Cy5 molecular beacon fluorescence; inhibition, % at 10.9 µM;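 active = inhibition above the mean of all tested compounds plus 3 SD, set per campaign, cut at about 35% in these data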
#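 System: NS3 helicase fragment of HCV / Schedule: 1 h at 25 °C / Control set: DMSO alone as 0% and 110 µM thioflavine S as 100% / Reagent: Cy5/quencher beacon DNA duplex and ATP to start / Technique: Cy5 fluorescence / Replication: singlicate / Evaluation: % inhibition of end-to-start signal ratio versus controls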
# A number is an active result; . = inactive; / = no result given.
SMILES,ZTA counter,core dimer inh,EBNA-1 inh,M18AAP inhibitor,ALR inh,HCV NS3 hel inh
O=C(O)c1cccc(C(=O)O)c1,.,.,.,.,.,.
Cn1c(N2CCN(C(c3ccccc3)c3ccccc3)CC2)nc2c1c(=O)[nH]c(=O)n2C,.,.,.,.,.,.
CCOC(=O)Cc1csc(NC(=O)C(NC(=O)C2CCC(C)CC2)C(C)C)n1 (stereo not drawn),.,.,.,.,.,.
Cc1cc(=O)oc2c3c(cc(OCC(=O)NCC4CCC(C(=O)O)CC4)c12)OC(C)(C)CC3 (stereo not drawn),.,.,.,.,.,.
O=C1CSC(c2cccc(F)c2)N1c1ccccc1 (stereo not drawn),.,.,.,.,98,.
COC(=O)c1ccc(C(=O)N2CCCC(Nc3ccc(C(C)C)cc3)C2)cc1 (stereo not drawn),.,.,.,.,98,.
Cn1c(=O)c2c(nc3n2CC(O)CN3c2ccc(O)cc2)n(C)c1=O (stereo not drawn),.,.,.,.,99,.
COc1cccc(C(=O)Nc2cc(C)nn2-c2ccccc2)c1OC,.,.,.,.,/,.
